The record followed here is ChEMBL document CHEMBL1141180, “Synthesis and antiviral activity of helioxanthin analogues” (J Med Chem, 2005).

One test relates to Hepatitis B virus. Put plainly: Effective concentration to inhibit 50% of hepatitis B virus replication in a cell culture model. Type of test: functional, organism-based.
The next test concerns Human gammaherpesvirus 4. Put plainly: Effective concentration to inhibit 50% of epstein Barr virus replication in a cell culture model. The format is functional, organism-based.
The subject of a further test is Human alphaherpesvirus 2. In words: Effective concentration to inhibit 50% of herpes simplex virus type 2 replication in a cell culture model. Type of test: functional, organism-based.
The subject of the next test is Hepatitis C virus. In words: Effective concentration to inhibit 50% of hepatitis C virus replication in a cell culture model. Type of test: functional, organism-based, Hepacivirus hominis. Put shortly: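 HCV replicon Huh-Luc/neo cells grown to confluence, then treated with varying drug concentrations in DMEM with 10% dFBS for 3 days. Medium was removed and cells lysed in passive lysis buffer, shaken 15 min at room temperature. Lysate was mixed with luciferase substrate and luminescence read immediately as the measure of replicon activity.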

The test system of a further test is Human alphaherpesvirus 1. In words: Effective concentration to inhibit 50% of herpes simplex virus type 1 replication in a cell culture model. The format is functional, organism-based.
The nature of test [1]: Effective concentration to inhibit 50% of human immunodeficiency virus replication in a cell culture model. Type of test: functional.
A further test relates to MT2. Put plainly: Cytotoxicity against MT-2 cell lines of human. Type of test: functional. The settings on record: read-out: ID50 (the source's name).
The test system of a further test is CCRF-CEM. In words: Cytotoxicity against CEM cell lines of human. The format is functional. The settings on record: read-out: ID50 (the source's name).

One may read the EC50 as the concentration at which the effect is half-maximal. In the case of `O=C(OCc1ccccc1)c1cc2ccc3c(c2c(-c2ccc4c(c2)OCO4)c1COCc1ccccc1)OCO3`, the EC50 is over 10 µM with Hepatitis B virus; over 20 µM in the test with Human gammaherpesvirus 4; over 50 µM in the test on Human alphaherpesvirus 2; 10 µM in the test on Hepatitis C virus; over 50 µM with Human alphaherpesvirus 1; over 100 µM in test [1]. Further, the IC50 with MT2 came out at 100 µM; with CCRF-CEM, 50 µM.
In the case of `O=C1c2cc3ccc4c(c3c(-c3ccc5c(c3)OCO5)c2CN1CCCO)OCO4`, the EC50 is over 0.9 µM with Hepatitis B virus; over 20 µM in the test on Human gammaherpesvirus 4; 7 µM in the test on Human alphaherpesvirus 2; over 10 µM in the test with Hepatitis C virus; 5 µM in the test with Human alphaherpesvirus 1; over 8 µM in test [1]. Besides, the results for the IC50 in the test on MT2 and with CCRF-CEM were 8 µM and 6 µM, respectively.
In the case of `CC(=O)NN1C(=O)c2cc3ccc4c(c3c(-c3ccc5c(c3)OCO5)c2C1=O)OCO4`, the EC50 is 1 µM in the test on Hepatitis B virus; over 20 µM with Human gammaherpesvirus 4; over 40 µM with Human alphaherpesvirus 2; over 10 µM in the test on Hepatitis C virus; over 40 µM in the test on Human alphaherpesvirus 1; over 100 µM in test [1]. In addition, the values for the IC50 in the test on MT2 and with CCRF-CEM were over 100 µM and 93 µM, respectively.
As to `COc1ccc(-c2c3c(cc4ccc5c(c24)OCO5)C(=O)NC3)cc1OC`, the EC50 was over 10 µM in the test with Hepatitis B virus; over 20 µM in the test with Human gammaherpesvirus 4; 0.5 µM in the test with Human alphaherpesvirus 2; 3 µM with Hepatitis C virus; 0.6 µM in the test on Human alphaherpesvirus 1; over 16 µM in test [1]. The IC50 in the test on MT2 was 16 µM; in the test on CCRF-CEM, 5 µM.
Regarding `O=C(O)c1cc2ccc3c(c2c(-c2ccc4c(c2)OCO4)c1C(=O)O)OCO3`, the EC50 with Hepatitis B virus was over 10 µM; with Human gammaherpesvirus 4, over 20 µM; in the test on Human alphaherpesvirus 2, over 50 µM; in the test with Hepatitis C virus it was over 10 µM; in the test on Human alphaherpesvirus 1, over 50 µM; in test [1], over 100 µM. The IC50 with MT2 and with CCRF-CEM was over 100 µM each time.
With `CN(C)C(=O)c1cc2ccc3c(c2c(-c2ccc4c(c2)OCO4)c1C(=O)O)OCO3`, the EC50 is over 10 µM with Hepatitis B virus; over 20 µM with Human gammaherpesvirus 4; over 50 µM in the test with Human alphaherpesvirus 2; over 10 µM in the test with Hepatitis C virus; over 50 µM in the test with Human alphaherpesvirus 1; over 70 µM in test [1]. In addition, the values for the IC50 with MT2 and in the test on CCRF-CEM were 70 µM and 76 µM, respectively.
With `CN1Cc2cc3ccc4c(c3c(-c3ccc5c(c3)OCO5)c2C1=O)OCO4`, the EC50 in the test with Hepatitis B virus is 0.08 µM; in the test on Human gammaherpesvirus 4, over 20 µM; in the test on Human alphaherpesvirus 2 it was 14 µM; in the test on Hepatitis C virus, 3 µM; in the test on Human alphaherpesvirus 1, 14 µM; in test [1], over 26 µM. In addition, the IC50 with MT2 stood at 26 µM; in the test on CCRF-CEM it was 27 µM.
Turning to `COC(=O)c1cc2ccc3c(c2c(-c2ccc4c(c2)OCO4)c1C(=O)OC)OCO3`, the EC50 with Hepatitis B virus was over 20 µM; in the test on Human gammaherpesvirus 4, over 20 µM; in the test with Human alphaherpesvirus 2 it was over 50 µM; in the test with Hepatitis C virus it was 10 µM; with Human alphaherpesvirus 1, over 50 µM; in test [1], over 28 µM. Also, the values for the IC50 in the test with MT2 and in the test on CCRF-CEM were 28 µM and 50 µM, respectively.
Regarding `CC(=O)NN1Cc2cc3ccc4c(c3c(-c3ccc5c(c3)OCO5)c2C1=O)OCO4`, the EC50 was 0.03 µM in the test on Hepatitis B virus; over 20 µM in the test with Human gammaherpesvirus 4; 40 µM in the test with Human alphaherpesvirus 2; over 10 µM in the test on Hepatitis C virus; 17 µM in the test with Human alphaherpesvirus 1; over 25 µM in test [1]. Further, the values for the IC50 with MT2 and in the test with CCRF-CEM were 25 µM and 32 µM, respectively.
As to `O=C1NC(=O)c2c1cc1ccc3c(c1c2-c1ccc2c(c1)OCO2)OCO3`, the EC50 with Hepatitis B virus was over 10 µM.
Turning to `O=C1c2cc3ccc4c(c3c(-c3ccc5c(c3)OCO5)c2C(=O)N1O)OCO4`, the EC50 with Hepatitis B virus was over 10 µM; in the test on Human gammaherpesvirus 4 it was over 5 µM; in the test with Human alphaherpesvirus 2, over 30 µM; in the test on Hepatitis C virus, over 10 µM; in the test with Human alphaherpesvirus 1, over 30 µM; in test [1] it was over 16 µM. Further, the IC50 in the test with MT2 came to 16 µM; in the test on CCRF-CEM it was 17 µM.
`O=C(O)c1cc2ccc3c(c2c(-c2ccc4c(c2)OCO4)c1COCc1ccccc1)OCO3`: the EC50 in the test on Hepatitis B virus is over 10 µM; in the test on Human gammaherpesvirus 4 it was over 20 µM; in the test on Human alphaherpesvirus 2, over 25 µM; in the test on Hepatitis C virus, over 10 µM; in the test on Human alphaherpesvirus 1, over 25 µM; in test [1] it was over 48 µM. Further, the IC50 in the test with MT2 is 48 µM; in the test on CCRF-CEM it was over 50 µM.
`COc1ccc(-c2c(C(=O)O)c(C(N)=O)cc3ccc4c(c23)OCO4)cc1OC`: the EC50 is 0.8 µM in the test on Hepatitis B virus; over 20 µM in the test with Human gammaherpesvirus 4; over 3 µM in the test with Human alphaherpesvirus 2; 3 µM with Hepatitis C virus; 0.8 µM in the test with Human alphaherpesvirus 1; over 10 µM in test [1]. Moreover, the IC50 with MT2 was 10 µM; with CCRF-CEM it was 3 µM.
As for `O=C1OC(O)c2c1c(-c1ccc3c(c1)OCO3)c1c3c(ccc1c2O)OCO3` (configuration not stated), the EC50 was over 20 µM with Hepatitis B virus; over 10 µM in the test with Human gammaherpesvirus 4; over 28 µM with Human alphaherpesvirus 2; over 10 µM in the test with Hepatitis C virus; over 23 µM in the test with Human alphaherpesvirus 1; over 15 µM in test [1]. Further, the IC50 in the test on MT2 worked out at 15 µM; in the test with CCRF-CEM, 39 µM.
Turning to `CC(=O)NN1Cc2c(cc3ccc4c(c3c2-c2ccc3c(c2)OCO3)OCO4)C1=O`, the EC50 was over 20 µM in the test on Hepatitis B virus; 13 µM with Human gammaherpesvirus 4; 10 µM in the test on Human alphaherpesvirus 2; over 10 µM in the test on Hepatitis C virus; 5 µM in the test with Human alphaherpesvirus 1; over 7 µM in test [1]. Moreover, the IC50 in the test with MT2 was determined as 7 µM; in the test with CCRF-CEM, 40 µM.
For the molecule `O=C1c2cc3ccc4c(c3c(-c3ccc5c(c3)OCO5)c2CN1CCCOCc1ccccc1)OCO4`, the EC50 was over 20 µM in the test with Hepatitis B virus; over 20 µM in the test on Human gammaherpesvirus 4; over 20 µM with Human alphaherpesvirus 2; 10 µM with Hepatitis C virus; 13 µM in the test with Human alphaherpesvirus 1; over 28 µM in test [1]. Besides, the figures for the IC50 in the test on MT2 and with CCRF-CEM were 28 µM and 67 µM, respectively.
As to `COc1ccc(-c2c3c(cc4ccc5c(c24)OCO5)C(=O)NC3=O)cc1OC`, in the test with Hepatitis B virus, the response was half-maximal at 0.8 µM (EC50).
On to `CN1Cc2c(cc3ccc4c(c3c2-c2ccc3c(c2)OCO3)OCO4)C1=O`, for which the EC50 was over 20 µM in the test on Hepatitis B virus; over 20 µM in the test with Human gammaherpesvirus 4; 1 µM in the test on Human alphaherpesvirus 2; over 3 µM with Hepatitis C virus; 0.67 µM in the test with Human alphaherpesvirus 1; over 8 µM in test [1]. Also, the figures for the IC50 in the test with MT2 and in the test on CCRF-CEM were 8 µM and 6 µM, respectively.
In the case of `O=C1NCc2c1cc1ccc3c(c1c2-c1ccc2c(c1)OCO2)OCO3`, the EC50 with Hepatitis B virus was 0.08 µM; in the test on Human gammaherpesvirus 4, 11 µM; in the test on Human alphaherpesvirus 2, 0.16 µM; with Hepatitis C virus it was 1 µM; in the test on Human alphaherpesvirus 1 it was 0.29 µM; in test [1] it was over 4 µM. The IC50 in the test with MT2 was determined as 4 µM; in the test on CCRF-CEM it was 4.5 µM.
In the case of `CNC(=O)c1cc2ccc3c(c2c(-c2ccc4c(c2)OCO4)c1C(=O)O)OCO3`, the EC50 with Hepatitis B virus is over 10 µM; in the test with Human gammaherpesvirus 4, over 20 µM; in the test on Human alphaherpesvirus 2, over 25 µM; in the test with Hepatitis C virus, over 10 µM; in the test on Human alphaherpesvirus 1 it was 12 µM; in test [1], over 26 µM. Besides, the IC50 in the test with MT2 came out at 26 µM; in the test on CCRF-CEM, 29 µM.
With `COC(=O)c1c(C(=O)O)cc2ccc3c(c2c1-c1ccc2c(c1)OCO2)OCO3`, the EC50 was over 20 µM in the test with Hepatitis B virus; over 20 µM with Human gammaherpesvirus 4; over 50 µM in the test on Human alphaherpesvirus 2; over 10 µM in the test with Hepatitis C virus; over 50 µM in the test on Human alphaherpesvirus 1; over 90 µM in test [1]. In addition, the results for the IC50 with MT2 and in the test on CCRF-CEM were 90 µM and 74 µM, respectively.
`O=c1[nH][nH]c(=O)c2c(-c3ccc4c(c3)OCO4)c3c4c(cc(Cl)c3cc12)OCO4`: the EC50 was over 20 µM in the test with Hepatitis B virus; over 20 µM in the test on Human gammaherpesvirus 4; over 40 µM with Human alphaherpesvirus 2; 10 µM in the test with Hepatitis C virus; over 7 µM in the test on Human alphaherpesvirus 1; over 54 µM in test [1]. The IC50 is 54 µM with MT2 and 38 µM in the test on CCRF-CEM.
As for `O=c1[nH][nH]c(=O)c2c(-c3ccc4c(c3)OCO4)c3c4c(ccc3cc12)OCO4`, the EC50 in the test with Hepatitis B virus was 0.03 µM; in the test with Human gammaherpesvirus 4, over 25 µM; in the test on Human alphaherpesvirus 2, 1.4 µM; with Hepatitis C virus it was over 10 µM; in the test on Human alphaherpesvirus 1, 1.4 µM; in test [1], 2.7 µM. Moreover, the IC50 in the test with MT2 came out at 16 µM; in the test on CCRF-CEM it was 50 µM.
As to `O=c1[nH][nH]c(=O)c2c(-c3ccc4c(c3)OCO4)c3c4c(cc(I)c3cc12)OCO4`, the EC50 was over 10 µM with Hepatitis B virus; over 20 µM with Human gammaherpesvirus 4; over 40 µM in the test on Human alphaherpesvirus 2; 10 µM in the test with Hepatitis C virus; over 40 µM in the test on Human alphaherpesvirus 1; over 2 µM in test [1]. In addition, the IC50 in the test with MT2 stood at 35 µM; in the test on CCRF-CEM, 40 µM.
In the case of `COC1=NC(=O)c2c1cc1ccc3c(c1c2-c1ccc2c(c1)OCO2)OCO3`, the EC50 with Hepatitis B virus was over 5 µM; in the test with Human gammaherpesvirus 4, over 20 µM; in the test on Human alphaherpesvirus 2 it was over 50 µM; in the test on Hepatitis C virus it was over 10 µM; in the test with Human alphaherpesvirus 1 it was over 50 µM; in test [1] it was over 100 µM. Further, the IC50 in the test with MT2 and in the test on CCRF-CEM was over 100 µM throughout.
On to `Cc1c(C(=O)OCCCO)cc2ccc3c(c2c1-c1ccc2c(c1)OCO2)OCO3`, for which the EC50 with Hepatitis B virus is over 10 µM; in the test on Human gammaherpesvirus 4, over 15 µM; in the test with Human alphaherpesvirus 2, over 25 µM; in the test with Hepatitis C virus, over 10 µM; with Human alphaherpesvirus 1, over 25 µM; in test [1], over 10 µM. The IC50 in the test with MT2 came out at 10 µM; in the test with CCRF-CEM, 46 µM.
In the case of `Nc1ccn([C@H]2CC[C@@H](CO)O2)c(=O)n1` [ZALCITABINE], a half-maximal effect in test [1] (EC50) was put at 0.8 µM. Moreover, the IC50 in the test with MT2 was 70 µM; in the test with CCRF-CEM, 5 µM.
